Bioassay records (PubChem)
Compounds with a hit are over-represented: about 3.5% of the library has one in this group of screens.
RGS4 inh = human RGS4 inhibition | P49798 | HEK293 M3R/RGS4 inducible, Fluo-4 calcium flux; active compounds read high; triggered by carbachol at its EC20 | B-score at 10 µM | hit rate 0.45% among 310,000;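 active = B-score, a plate-corrected calcium signal, over three deviations above library mean, with baseline fluorescence within five deviations of library mean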;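 note: RGS4 expression induced by doxycycline in cells with stable M3 receptor; B-score is computed from the integrated fluorescence ratio over baseline after carbachol; higher B-score means a larger calcium signal and so more RGS4 inhibition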
Target sequence (P49798 whole entry, looked up): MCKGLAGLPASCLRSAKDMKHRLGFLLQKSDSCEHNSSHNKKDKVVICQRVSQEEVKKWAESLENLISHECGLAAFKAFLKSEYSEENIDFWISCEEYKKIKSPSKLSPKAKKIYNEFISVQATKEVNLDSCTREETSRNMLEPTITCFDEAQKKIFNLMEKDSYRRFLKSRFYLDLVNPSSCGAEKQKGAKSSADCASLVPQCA
RGS4 act = RGS4 potentiation or activation; HEK293 M3R/inducible RGS4, carbachol calcium flux Fluo4; active compounds read low; B-score at 10 µM; hit rate 0.92% among 310,000;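 active = B-score of the integrated calcium signal more than 4 SD below the library mean, with starting fluorescence not abnormally high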;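 note: negative B-score means reduced calcium response which marks RGS4 activation or potentiation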
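Also added: carbachol at ECmax as muscarinic agonist stimulus; Assay system: HEK293 cells with stable M3R and inducible RGS4; Timing: overnight RGS4 induction, 30 min dye load 37 °C, 20 min compound RT; Measured by: Fluo4-AM (2 µM) calcium-flux fluorescence, kinetic read.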
MrgX1 antagonist = human MrgX1 receptor antagonism, primary screen; MRGX1-HEK293 calcium flux, Fluo-4, BAM8-22 antagonism; active compounds read low; B-score at 10 µM; hit rate 1.3% among 310,000; AID 588676;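 active = calcium-response B-score plate-corrected more than 3 library SD below zero, starting fluorescence within 5 deviations, no agonist response on first addition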;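 note: peak minus trough fluorescence over baseline after final BAM8-22 challenge near maximal dose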
Target sequence (Q96LB2 whole entry, looked up): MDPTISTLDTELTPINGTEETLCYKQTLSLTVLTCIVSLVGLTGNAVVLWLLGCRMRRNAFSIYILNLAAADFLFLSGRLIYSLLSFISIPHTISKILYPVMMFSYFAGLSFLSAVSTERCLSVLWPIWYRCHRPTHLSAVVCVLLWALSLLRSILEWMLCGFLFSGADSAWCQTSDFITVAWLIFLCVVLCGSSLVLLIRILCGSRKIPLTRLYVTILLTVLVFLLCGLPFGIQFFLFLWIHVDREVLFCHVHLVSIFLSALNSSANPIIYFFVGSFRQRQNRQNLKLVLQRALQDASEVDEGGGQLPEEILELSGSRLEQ
MrgX1 agonist = agonists of human MrgX1 receptor | Q96LB2 | MrgX1-HEK293 cells, Fluo-4 calcium fluorescence, agonist mode; active compounds read high | B-score at 10 µM | hit rate 0.44% among 310,000 | AID 588627;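 active = calcium response B-score plate-corrected fluorescence ratio at least 3 library SD, with starting fluorescence B-score inside 5 SD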
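Assay system: stable human MrgX1 HEK293 cell line. Quantity: 15,000 cells per well. Schedule: cells plated overnight, dye loaded 0.5 h 37 °C, 0.5 h room temperature. Detection: Fluo-4 NW calcium-flux fluorescence, kinetic read. Read-out basis: peak-minus-minimum fluorescence over baseline, converted to B scores. Control set: positive and negative control wells on each plate.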
MrgX1 allo act = allosterically activates human MrgX1 receptor signaling; MrgX1-HEK293, Fluo-4 calcium flux, FDSS; active compounds read high; AID 588675; hit rate 0.63% among 310,000; Q96LB2; B-score at 10 µM;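 active = plate-corrected calcium response at least 3 library SD above typical, normal starting fluorescence, not activating the receptor alone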;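 note: compound read alongside a low EC10 to EC30 dose of BAM8-22 agonist; peak minus trough fluorescence over baseline measured at the second addition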
The depositor's hits bear a star; i = inactive; · = no result given.

SMILES | RGS4 inh | RGS4 act | MrgX1 antagonist | MrgX1 agonist | MrgX1 allo act
Cc1noc(NS(=O)(=O)c2ccc(N/C=C\C(=O)c3cccs3)cc2)c1C | i | i | i | i | i
C=CCN1C(=O)S/C(=C/c2ccc(Sc3nc4ccccc4[nH]3)o2)C1=O | i | i | -6.8* | i | i
O=S(=O)(c1ccc(-c2ccon2)s1)N1CCN(c2ccncc2)CC1 | i | i | i | 53* | i
O=C(NC1CCCC1)C(c1ccncc1)N(C(=O)Cc1cccs1)c1cccc(F)c1 (stereo not drawn) | i | i | i | i | i
C=CCn1cccc(C(=O)Nc2ccc(N(C)C)cc2)c1=O | i | i | i | i | i
Cc1cccc(-n2cnc3cc([N+](=O)[O-])ccc32)c1 | i | i | i | i | 8.2*
O=Cc1ccc(N2N=C(c3ccccc3)CC2c2ccccc2)cc1 (stereo not drawn) | i | -10* | i | i | i
Oc1c(Br)cc(Cl)cc1C=Nc1ccccc1Br | i | i | i | i | i
CCOC(=O)C(C)/C(C)=N\Nc1ccc([N+](=O)[O-])cc1[N+](=O)[O-] (stereo not drawn) | i | i | i | i | i
O=C1OC(c2ccc(Br)cc2)=N/C1=C\N1CCCCC1 | i | i | -5.6* | i | i
CCN(Cc1cnn(C)c1)C(=O)CC1C(=O)NCCN1Cc1cccc(OC)c1OC (stereo not drawn) | i | i | i | i | i
COc1ccc(C(=O)N/N=C(/C)c2cccc(NC(=O)c3ccncc3)c2)cc1OC | i | -7* | i | i | i
O=c1[nH]c(/C=C/c2cccc([N+](=O)[O-])c2)c([N+](=O)[O-])c(=O)[nH]1 | i | i | i | i | i
O=C(NC(c1cccnc1)C(F)(F)F)c1cc(COc2ccc3c(c2)CCCC3)on1 (stereo not drawn) | i | -7.1* | i | i | i
COc1ccc(CCNC(=O)CNC(=O)Cn2ccc3ccccc3c2=O)cc1OC | i | i | i | i | i
COc1ccccc1NS(=O)(=O)c1cccc(C(=O)N/N=C/c2ccc(C)o2)c1 | i | i | i | i | 18*
O=[N+]([O-])/C=C/c1cc2ccccc2[nH]1 | i | i | i | 41* | i
O=C(Nc1cccc(-c2csc(-c3ccccc3)n2)c1)c1cccs1 | i | -7.1* | i | i | i
CSCC[C@H](NC(=O)N1CCn2c1nc1ccccc12)C(=O)NCc1ccccc1 | i | i | i | i | i
O=C(COc1ccc(Cl)cc1Cl)Nc1ccc(CN2CCCCC2)cc1 | i | -7.1* | i | i | i
N#C/C(=C/c1ccc(-c2cc(C(=O)O)cc(C(=O)O)c2)o1)c1nc2ccccc2s1 | i | i | i | 27* | i
CN(Cc1nc(-c2cccs2)no1)CC(O)c1ccccc1 (stereo not drawn) | i | i | i | i | i
Cc1cc(C(=O)N/N=C/c2cccs2)no1 | i | i | i | 28* | i
CCOC(=O)C1(CCCc2ccccc2)CCN(C(=O)CN2CCOC2=O)CC1 | i | i | i | i | 7.3*
CC(C)(C)C1c2[nH]c3ccccc3c2CCN1Cc1cccc(OCCO)c1 (stereo not drawn) | i | i | i | i | i
SMILES | RGS4 inh | RGS4 act | MrgX1 antagonist | MrgX1 agonist | MrgX1 allo act
CCCCNc1c(-c2ccc(SC(C)CC)cc2)nc2ccccn12 (stereo not drawn) | i | -7.5* | i | i | i
COc1cc(/C=C2/SC(=S)N(CC3CCCO3)C2=O)ccc1O (stereo not drawn) | i | i | -8.6* | i | i
CC(C)OC(=O)Cn1nc(C(c2ccccc2)c2ccccc2)oc1=O | i | i | i | i | i
CCCN1C(=O)/C(=C/c2ccc(N3CCOCC3)cc2)NC1=S | i | i | -6.1* | i | i
CN(C)c1ccc2c3c(ccc(N(C)C)c13)C(=O)OC2 | i | i | i | i | i
O=C(N/N=C\c1cc([N+](=O)[O-])ccc1N1CCOCC1)c1ccccn1 | i | i | -4.5* | i | i
CCN1/C(=C/c2ccc3cc(C)ccc3[n+]2CC)Sc2ccc3sccc3c21 | i | i | i | 39* | i
CCOc1ccccc1N1CCN(C(=O)NCc2ccc(Cl)cc2)CC1 | i | i | i | i | i
CCOc1ccc(NC(=O)CN(C)C(=O)CC(NC(=O)c2ccccc2)c2ccccc2)cc1OCC (stereo not drawn) | i | i | i | 36* | i
Oc1ccccc1CNc1cnc2ccccc2c1 | i | i | i | i | i
CC1(C)Cc2nc(N3CCCC3)c(C#N)cc2CO1 | i | i | i | i | i
O=C(NCC1CCCN1S(=O)(=O)c1cccs1)C(=O)Nc1ccccc1 (stereo not drawn) | i | i | i | i | i
Cc1cc(=O)[nH]c(N/N=C/c2ccco2)n1 | i | i | i | i | i
COc1ccc2c(c1)N(C)/C(=C/c1cccc[n+]1C)S2 | i | -9.4* | -5.8* | i | i
O=S(=O)(NCc1cn2ccccc2n1)c1cccs1 | i | i | i | i | i
CCN(CC)C(=O)NC(c1ccc(C)c(F)c1)C(Cl)(Cl)Cl (stereo not drawn) | i | i | i | i | i
CC1=CC2=NC(=O)/C(=C/c3cccn3Cc3ccccc3)C(=N)N2O1 | i | i | i | i | i
COc1cccc(C(=O)Nc2ccc(NC(C)=O)cc2)c1 | i | i | i | i | i
CC(=O)Oc1ccc(N2C(=O)C3C(C2=O)C(C(=O)c2ccc(Cl)cc2)N2CCCC32)cc1 (stereo not drawn) | i | i | i | 30* | i
C/C(=N/NC(=O)c1cccc(N2CCCC2=O)c1)c1ccncc1 | i | i | i | i | i
COC(=O)c1ccc(COc2ccccc2/C=C(\C#N)C(=O)NC(C)C)cc1 | i | i | i | i | i
CCc1nc2ccc(Cc3ccc4nc(CC)[nH]c4c3)cc2[nH]1 | i | i | i | i | i
CC1(C)C(=O)Nc2ccccc2N1C(=O)COC(=O)C1CCCCC1 | i | i | i | i | i
Cc1nn(C)cc1CN(C)C(=O)c1cc(-c2ccccc2)nc2ccc(Br)cc12 | i | i | i | i | i
